In the library only some 3.7% were active in any assay of this set; here they are far more common.
HCV core dimer = HCV core protein dimerization inhibition; hit rate 0.33% among 300,000; inhibition, % at 5 µM; TR-FRET GST/Flag-core106 dimerization, 1536-well;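 active means inhibition above the mean of all tested compounds plus 3 SD, set per screening campaign, cut at about 45% in these data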
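Assay system: GST-tagged and Flag-tagged HCV core protein residues 1-106 / Times: compound-protein-antibody incubation 4 h at 22.5 °C / Signal: time-resolved FRET, ex 340 nm, em 617 and 671 nm / Evaluation: % inhibition based on acceptor/donor emission ratio / Benchmarks: wells lacking GST-core106 and wells with excess unlabelled core106 / Repeats: singlicate, one well per compound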
rCAG binder = molecules binding r(CAG) RNA repeats; hit rate 1.3% among 370,000; AID 651821; inhibition, % at 3 µM; r(CAG) RNA repeat, TO-PRO-1 dye displacement fluorescence;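 active means inhibition above the plate cutoff, the mean of all test compounds on that plate plus 3 SD, cut at about 35% in these data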;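 further: higher means more dye released from RNA so lower well fluorescence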
NS3 helicase inh = HCV NS3 helicase inhibition; NS3 helicase DNA unwinding, Cy5 molecular beacon fluorescence; inhibition, % at 10.9 µM; hit rate 0.56% among 290,000;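 active means inhibition above the mean of all tested compounds plus 3 SD, set per campaign, cut at about 35% in these data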
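Material: hepatitis C virus NS3 helicase domain fragment enzyme; measured by: Cy5 fluorescence, 0 and 60 min reads; control set: DMSO and thioflavine S; incubation: 60 min unwinding reaction at 25 °C after ATP addition; read-out basis: % inhibition from 60/0 min fluorescence ratio, DMSO 0%, thioflavine S 100%; repeats: singlicate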
TAAR1 antagonist = antagonists of human TAAR1. Q96RJ0. hit rate 1.5% among 360,000. CHO RD-HGA16 TAAR1, Fluo-8 calcium fluorescence, antagonist. AID 624466. inhibition, % at 3 µM;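 active means inhibition above a per-plate cutoff, the mean inhibition of test compounds on that plate plus 3 SD, cut at about 49% in these data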
Target sequence (Q96RJ0 whole entry, looked up): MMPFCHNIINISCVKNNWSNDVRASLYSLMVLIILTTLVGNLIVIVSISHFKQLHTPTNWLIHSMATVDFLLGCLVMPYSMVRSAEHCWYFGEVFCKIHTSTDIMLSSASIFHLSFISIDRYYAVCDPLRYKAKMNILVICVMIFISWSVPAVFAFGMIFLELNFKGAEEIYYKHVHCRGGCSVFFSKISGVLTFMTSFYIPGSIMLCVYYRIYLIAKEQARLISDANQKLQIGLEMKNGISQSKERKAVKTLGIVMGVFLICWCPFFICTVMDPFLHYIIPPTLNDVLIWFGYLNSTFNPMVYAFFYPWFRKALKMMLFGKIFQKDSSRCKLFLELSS
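Test system – hTAAR1-expressing CHO RD-HGA16 cells, Gα16-coupled · Reagent – β-PEA at EC80 concentration, post-compound challenge · Compound dosing – 3 µM, single point · Timing – 140 s kinetic read after compound, 140 s after agonist · Detection – Fluo-8 intracellular calcium dye fluorescence, real-time kinetic reads · Control set – DMSO and EC80 PEA controls · Repeats – n of 1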
TAAR1 ag = agonists of human TAAR1; Q96RJ0; hit rate 0.99% among 360,000; activation, % at 3 µM; AID 624467; CHO RD-HGA16 TAAR1, Fluo-8 calcium fluorescence; vehicle wells 0%, saturating PEA agonist 100%;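 active means activation above the mean activation of all test compounds in the run plus 3 SD, cut at about 38% in these data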
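Test system: RD-HGA16 (CHO) cells co-expressing Gα16 and hTAAR1; dosing: one-point dosing at 3 µM (nominal); timing: 17-24 h seeding, 75 min 37 °C dye, 30 min RT; signal: kinetic Fluo-8 calcium fluorescence; read-out basis: % activation relative to PEA EC100 response; controls: DMSO and PEA EC100; replicates: n 1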
rCAG binder conf = r(CAG) RNA repeat binding, confirmation; AID 652065; TO-PRO-1 dye displacement fluorescence; shares compounds with rCAG binder; inhibition, % at 3 µM; hit rate 70% among 4,300;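 active means inhibition above a per-plate cutoff, the mean inhibition of sample wells plus 3 SD, cut at about 35% in these data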;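 further: loss of TO-PRO-1 fluorescence as compound displaces dye from 1x1 AA loop RNA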
DNA CAG counter = counter-screen for rCAG RNA binders: DNA CAG dye complex inhibitors; shares compounds with rCAG binder; inhibition, % at 3 µM; hit rate 94% among 4,300; d(CAG) DNA oligo TO-PRO-1 dye displacement, fluorescence;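 active means inhibition above its plate's cutoff, the mean test-well inhibition plus 3 SD, cut at about 4.8% in these data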;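 further: hits displace the dye from DNA and so lower well fluorescence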
Each line names hits and unclear results; the compound was inactive in the other large screens (follow-up assays come after a bar, where shown).

O=C(O)[C@H](Cc1ccccc1)NC(=O)C(c1ccccc1)(c1ccccc1)c1ccccc1	rCAG binder 38 | rCAG binder conf 53 | DNA CAG counter 13
CCOC(=O)N1CCC(=NNC(=O)c2cc3ccccc3cc2O)CC1	rCAG binder 37 | rCAG binder conf inactive | DNA CAG counter 11
CC1CN(C(=O)c2cccc(S(=O)(=O)Nc3cc(Cl)ccc3Cl)c2)CC(C)O1 (stereo not drawn)	rCAG binder 41 | rCAG binder conf inactive | DNA CAG counter 5.5
CCCCNC(=O)c1sc(=S)n2c1[nH]c(=O)c1ccc(C(=O)NCCc3ccc(OC)c(OC)c3)cc12	none (no result: rCAG binder, TAAR1 antagonist, TAAR1 ag)
CC1(C)Cc2cccc(OCC(=O)N3CCN(c4ccccc4F)CC3)c2O1	none (no result: NS3 helicase inh)
COc1cc(-c2cc(C(=O)Nc3cc(S(=O)(=O)N4CCOCC4)ccc3O)c3ccccc3n2)cc(OC)c1OC	rCAG binder 72, TAAR1 antagonist 51 (no result: HCV core dimer, NS3 helicase inh) | rCAG binder conf 74 | DNA CAG counter 35
Cc1ccc(OCC(=O)Nc2cc(NC(=O)COc3ccc(C)cc3)cc(C(=O)O)c2)cc1	rCAG binder 70.0 | rCAG binder conf 64.4 | DNA CAG counter 25.2
CCc1ccc(CCNC(=O)OC2CCC23CCC(c2ccccc2)CC3)cc1 (stereo not drawn)	none (no result: HCV core dimer, NS3 helicase inh, TAAR1 antagonist, TAAR1 ag)
O=C(CN1C(=O)/C(=C2/SC(=S)N(CCS(=O)(=O)O)C2=O)c2ccccc21)Nc1cccc(C(F)(F)F)c1	rCAG binder 91 (no result: HCV core dimer, NS3 helicase inh) | rCAG binder conf 94 | DNA CAG counter 78
COc1cccc(CCNC(=O)CCc2nc(-c3ccccc3F)no2)c1	none (no result: HCV core dimer, NS3 helicase inh, TAAR1 antagonist, TAAR1 ag)
CC1CCc2c(sc(Nc3nc4c(F)cccc4s3)c2C(N)=O)C1 (stereo not drawn)	rCAG binder 42 | rCAG binder conf inactive | DNA CAG counter 14
N#Cc1c(SCC(=O)Nc2ccccc2C(F)(F)F)sc2c(O)cc(=O)[nH]c12	rCAG binder 50 | rCAG binder conf inactive | DNA CAG counter 6.3
C[C@@H]1OC(C2CCCCC2)N(C)[C@H]2C[C@H]3c4[nH]c5cccc(-c6ccccc6)c5c4CCN3C[C@@H]12 (stereo partly drawn)	none (no result: HCV core dimer, NS3 helicase inh, TAAR1 antagonist, TAAR1 ag)
O=C(NC(=S)Nc1ccccc1C(=O)O)c1ccc2ccccc2c1	none
O=C1N=c2ccc(Br)cc2=C1c1sc(=S)n(NS(=O)(=O)c2ccccc2)c1O	rCAG binder 81.3 | rCAG binder conf 80.5 | DNA CAG counter 49.7
O=C(COc1ccccc1C(=O)O)Nc1cccc2ccccc12	none (no result: HCV core dimer, NS3 helicase inh)
COC(=O)[C@H](C(C)C)N(Cc1cn(Cc2ccccc2)nn1)S(=O)(=O)c1ccccc1Br	none (no result: HCV core dimer, NS3 helicase inh, TAAR1 antagonist, TAAR1 ag)
Cc1ccc(S(=O)(=O)N(CC(=O)Nc2ccccc2C(=O)O)c2cccc(Cl)c2C)cc1	rCAG binder 78 | rCAG binder conf 82 | DNA CAG counter 52
COc1ccc(C(=O)Nc2ccc(S(=O)(=O)N3CCOCC3)cc2)cc1	none (no result: NS3 helicase inh)
CC(CCN1CCC(C(O)(c2ccccc2)c2ccccc2)CC1)Oc1ccc(F)cc1 (stereo not drawn)	none (no result: HCV core dimer, NS3 helicase inh, TAAR1 antagonist, TAAR1 ag)
O=C(/C=C/c1cccs1)Nc1nc(-c2ccccc2)cs1	none
Cc1ccc(Cn2cc(CN3[C@H](c4ccccc4)COc4cc(Br)ccc4S3(=O)=O)nn2)cc1	rCAG binder 66 (no result: HCV core dimer, NS3 helicase inh, TAAR1 antagonist, TAAR1 ag) | rCAG binder conf 51 | DNA CAG counter 19
Cc1ccc(S(=O)(=O)NCC(=O)N2CCN(c3ccccn3)CC2)s1	none (no result: HCV core dimer, NS3 helicase inh, TAAR1 antagonist, TAAR1 ag)
COc1ccc(/C=N/NC(=O)c2nn(-c3ccccc3)c(=O)c3c(N)scc23)cc1	rCAG binder 42 | rCAG binder conf inactive | DNA CAG counter 18
CCn1c(COc2ccc(Cl)cc2)nnc1SCC(=O)Nc1ccccc1-c1ccccc1	none (no result: HCV core dimer, NS3 helicase inh, TAAR1 antagonist, TAAR1 ag)
Cc1ccc(Cc2cnc(N3C(=N)SC(c4ccccc4)C3=O)s2)cc1 (stereo not drawn)	rCAG binder 64.3 | rCAG binder conf 68.9 | DNA CAG counter 23.2
CCCCOCCCNC(=O)C[C@H]1C[C@@]2(C(=O)OC)C(=C[C@H](COCc3ccccc3)O[C@@H]2C)N(Cc2ccc(Cl)cc2Cl)C1=O	none (no result: HCV core dimer, NS3 helicase inh, TAAR1 antagonist, TAAR1 ag)
CC(C)(c1ccccc1)c1ccc(OCc2ccc(C(=O)O)o2)cc1	rCAG binder 39 (no result: HCV core dimer, NS3 helicase inh) | rCAG binder conf inactive | DNA CAG counter inactive

High-throughput results (PubChem)
